A selection: hits, their analogues and other compounds. The true share with any hit is near 2.3%.
PAX8 inh HTS: PAX8 transcriptional activity inhibition. RMG-I TPO-luciferase reporter, SteadyGlo, 24 h. inhibition, % at 12.6 µM. 1.2% of 360,000 active;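 active = mean replicate inhibition at least 60% with every replicate also reaching 60%; inconclusive = only one of the two criteria is met; inactive = mean below 60% and not all replicates reaching 60%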;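 note: luciferase light reporting Pax8 driven TPO promoter activity; plate controls were median of neutral control wells for no effect and mitoxantrone controls for full effect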
Arr AP2 block: human beta-arrestin and AP2 interaction inhibition; AID 504490; 0.31% of 340,000 active; FITC-arrestin peptide / GST-AP2 beads, flow cytometry; AP2 beta2 appendage carries R879A mutation; inhibition, % at 10 µM;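 active = inhibition above a set limit, near 3 SD of compounds lacking own fluorescence, cut at about 54% in these data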;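 note: plate controls were DMSO wells for no effect and 5 µM unlabelled arrestin peptide for full effect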
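Material – GST-tagged AP2 beta2-adaptin appendage (R879A) on 4 µm glutathione beads · Probe or stimulus – fluorescein-tagged arrestin peptide at 50 nM final · Timing – 12 min plus 1 h, RT · Detection – bead flow cytometry, FITC channel · Read-out basis – inhibition as reduced fluorescein signal on beads, percent · Medium – PBS plus Tween 20 (0.05%) and BSA (0.1%)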
HIV Env fusion: HIV envelope-mediated fusion inhibition; inhibition, % at 12.3 µM; HeLa-JRFL Env/CEM21 cell fusion, luciferase; AID 651610; 1.1% of 360,000 active;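 active = mean replicate inhibition score of at least 50 and every replicate individually at or above 50; inconclusive = only one of the two criteria met; inactive = mean below 50 and not all replicates reaching 50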;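 note: 0% = plate neutral controls and 100% = maraviroc near 300 nM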
PfHsp90 yeast 2: inhibits growth of yeast expressing Plasmodium falciparum Hsp90. inhibition, % at 9.4 µM. 0.32% of 310,000 active. S. cerevisiae expressing PfHsp90, BacTiter-Glo ATP, 48 h; yeast lacking PDR1 and PDR3 efflux regulators;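 active = every replicate shows inhibition above about 80%, whatever the replicate mean, limit read from the data; inconclusive = mean inhibition reaches the set limit but some replicate falls short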;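 note: 0% = DMSO neutral controls and 100% = 20 µM radicicol positive controls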
Glyco luc inh: N-linked glycosylation inhibition; AID 588692; D54 ERlucT glycosylation luciferase reporter, 24 h; percent of 100 nM tunicamycin response; reporter increase, % at 12.5 µM; 0.23% of 360,000 active;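 active = mean luciferase reporter signal, scaled so untreated is 0 and the glycosylation-blocking control 100, at or above a set limit in every replicate; inconclusive = mean reaches the limit but not every replicate does; inactive = mean below the limit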;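 note: luciferase carries N-glycosylation sites so blocking glycosylation raises the light; 0% = median of neutral control wells and 100% = median of 100 nM tunicamycin wells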
Rtt109 HAT inh: C. albicans Rtt109 histone acetyltransferase inhibition. Q5AAJ8. purified Rtt109/Vps75, ThioGlo CoA-SH fluorescence, 4 h. inhibition, % at 34.9 µM. 0.16% of 330,000 active. AID 540336;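 active = inhibition of at least 50% in every replicate; inconclusive = best replicate reaches 50% inhibition but some replicates fall short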
Target sequence (Q5AAJ8 whole entry, looked up): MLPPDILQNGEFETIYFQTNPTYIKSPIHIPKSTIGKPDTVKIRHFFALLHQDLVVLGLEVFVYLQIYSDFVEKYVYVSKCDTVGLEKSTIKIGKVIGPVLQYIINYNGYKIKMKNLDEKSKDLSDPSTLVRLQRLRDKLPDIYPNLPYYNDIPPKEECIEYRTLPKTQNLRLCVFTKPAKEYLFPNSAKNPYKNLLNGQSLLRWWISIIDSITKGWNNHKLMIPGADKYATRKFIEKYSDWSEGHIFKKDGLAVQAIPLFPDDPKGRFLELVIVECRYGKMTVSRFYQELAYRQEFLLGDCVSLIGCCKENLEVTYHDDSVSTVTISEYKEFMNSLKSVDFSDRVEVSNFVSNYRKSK
* hit, by the source's call; ? = inconclusive; . = no result given; ! = not active in a repeat; [ ] = remark or other dose.

SMILES	PAX8 inh HTS	Arr AP2 block	HIV Env fusion	PfHsp90 yeast 2	Glyco luc inh	Rtt109 HAT inh
COc1cc(C2C(C#N)=C(N)Oc3cc(N)ccc32)cc(OC)c1OC (centres undefined)	.	9.7	.	-15.8	31.8*	-4.1
C[C@H]1CN([C@@H](C)CO)S(=O)(=O)c2ccc(C#Cc3ccccc3F)cc2O[C@@H]1CN(C)CC1CCOCC1	89.9*	.	21.3[16.7 µM]	.	.	.
CCN1/C(=C/c2ccc3cc(C)ccc3[n+]2CC)Sc2cc(C)c(C)cc21	87.7*	-22.8	28.7	101.2*	12.2	96.0*
Cc1ccn2c(Nc3ccccc3)c(-c3ccccn3)nc2c1	18.4	41.6	66.1*	3.0	-4.9	-9.4
N#Cc1c(-c2ccccc2)nc(SCC(=O)N2c3ccccc3Sc3ccccc32)[nH]c1=O	-7.4	31.3	0.8	-12.8	2.5	57.8*
CCC(=O)N1CCN(c2ccc(NC(=O)c3ccc([N+](=O)[O-])o3)cc2)CC1	89.8*	33.3	-408.0	.	-2.7	-8.1
CCOC(=O)c1sc(NC(=O)Cn2nnc3sc4c(c3c2=O)CCC(C(C)(C)C)C4)nc1C (centres undefined)	72.9*	-0.1	.	12.5	1.7	-2.8
C#CCOCCOCCOCCNc1nc(N2CCN(C(=O)C([C@@H](C)O)n3cc([C@@H](N)CCCCN)nn3)CC2)nc(N2CCN(C(=O)[C@H](CO)n3cc([C@@H](N)C(C)C)nn3)CC2)n1 (some centres undefined)	-5.8	-20.1	-21.9	-19.2	2.9	-2.3
O=C1CCCN1CCC1CCN(C2CC(=O)N(c3ccc(Cl)cc3)C2=O)CC1 (centres undefined)	.	-2.3	.	102.4*	1.6	-1.7
CCOC(=O)c1cnn(-c2ccccc2)c1NC(=O)c1ccccc1C	.	24.4	-16.5	-0.7	2.0	45.6
O=C(C[C@@H]1C[C@@H]2c3cc(NC(=O)C4CCOCC4)ccc3O[C@@H]2[C@@H](CO)O1)NCCc1ccccc1	1.7	.	.	.	.	.
Clc1ccc(Cn2ncc3c(N4CCN(c5ccccc5)CC4)ncnc32)cc1	102.1*	.	36.1	.	-4.1	.
CNS(=O)(=O)c1cccc(C(=O)NCC2(N3CCOCC3)CCCCC2)c1	0.5	-10.4	13.8	-5.5	0.1	2.1
C/C=C/COC(=O)c1[nH]c2c(c1C)C(=O)CC(c1ccco1)C2 (centres undefined)	44.4	4.6	-460.5	.	8.3	12.0
Cc1ccc(C(=O)/C=C/c2ccccc2[N+](=O)[O-])cc1	-7.1	4.3	-11.3	11.8	15.4	18.2
C[C@@H]1CN([C@@H](C)CO)C(=O)c2cc(NC(=O)Nc3ccccc3)ccc2O[C@@H](C)CCCCO[C@H]1CN(C)S(=O)(=O)c1cn(C)cn1	-1.1	.	20.4[16.7 µM]	.	.	.
O=C(C[C@H]1CC[C@@H]2[C@H](COC[C@H](O)CN2S(=O)(=O)c2cccc(F)c2)O1)Nc1ccc(-c2ccccc2)cc1	116.1*	.	.	.	.	.
COc1cc(Cl)c(NC2=CC(=O)C(=O)c3ccccc32)c(OC)c1	94.9*	-5.0	.	-39.7	-20.9	-5.4
C[C@@H]1CN([C@@H](C)CO)C(=O)c2cc(NC(=O)CCC(F)(F)F)ccc2O[C@@H](C)CCCCO[C@@H]1CN(C)C(=O)Nc1ccccc1	-28.9	.	43.9[16.7 µM]	.	.	.
O=C(Nc1ccccc1F)N1CC(=O)N2[C@H](C1)[C@H](c1ccc(C#CC3CCCC3)cc1)[C@@H]2CO	4.2	.	.	.	.	.
C[C@H](CO)N1C[C@H](C)[C@H](CN(C)Cc2ccc3c(c2)OCO3)OCCCC[C@H](C)Oc2ccc(NS(=O)(=O)c3ccc(Cl)cc3)cc2C1=O	76.1*	.	-43.3[16.7 µM]	.	.	.
COc1ccc(/C=C2/SC(=S)N(CCCC(=O)Nc3ccc(O)cc3)C2=O)cc1OC	.	23.5	.	4.1	-2.4	1.8
C#CCN(C[C@H]1[C@H](OC(=O)Nc2c(C)noc2C)[C@H](OC(=O)Nc2c(C)noc2C)C[C@@H](C(=O)OC)[C@H]1C(=O)OC)S(=O)(=O)c1ccc(C)cc1	96.8*	.	5.1	.	0.9	.
COc1cccc(-c2ccc3c(c2)[C@@H]2[C@@H](CCN2C(=O)CC2CC2)[C@H](CO)N3C)c1	66.8*	.	.	.	.	.
COc1cc2c3nnc(-c4ccc(F)cc4)c-3cn(Cc3ccccc3)c2cc1OC	68.8*	-14.8	-9.4	12.5	-17.2	-5.7
O=C(O)CSc1ncnc2scc(-c3ccc(Br)cc3)c12	-8.3	13.8	3.6	-39.9	0.0	-7.0
